Active and inactive are the calls of the source. No cut-off for these calls is given here.
Columns and labels:
Staphylococcus aureus [1] = assay: Antibacterial activity against Staphylococcus aureus 209P assessed as zone of inhibition by disk-plate assay; type: functional
Escherichia coli [2] = assay: Toxicity in lambda-bacteriophage infected Escherichia coli at 3.1 ug/ml; type: organism-based; details: in vivo
Micrococcus luteus = assay: Antibacterial activity against Sarcina lutea assessed as zone of inhibition by disk-plate assay; type: functional
[3] = (§1) Induction of lambda-bacteriophage expression in Escherichia coli assessed as induction of plaques at 0.2 ug/ml relative to control; type: functional, Enterobacteria phage lambda
Escherichia coli [4] = assay: Toxicity in lambda-bacteriophage infected Escherichia coli at 0.8 ug/ml; type: organism-based; details: in vivo
[5] = test system: Mycolicibacterium smegmatis; assay: Antibacterial activity against Mycobacterium smegmatis 607 assessed as zone of inhibition by disk-plate assay; type: functional
Escherichia coli [6] = assay: Antibacterial activity against Escherichia coli K-12 assessed as zone of inhibition by disk-plate assay; type: functional
Escherichia coli [7] = assay: Antibacterial activity against Escherichia coli B A9885 assessed as zone of inhibition by disk-plate assay; type: functional
Klebsiella pneumoniae = assay: Antibacterial activity against Klebsiella pneumoniae assessed as zone of inhibition by disk-plate assay; type: functional
[8] = Induction of lambda-bacteriophage expression in Escherichia coli assessed as induction of plaques at 3.1 ug/ml relative to control; type: functional, Enterobacteria phage lambda
Staphylococcus aureus [9] = assay: Antibacterial activity against Staphylococcus aureus Smith P assessed as zone of inhibition by disk-plate assay; type: functional
Bacillus subtilis = assay: Antibacterial activity against Bacillus subtilis assessed as zone of inhibition by disk-plate assay; type: functional
[10] = (§2) Induction of lambda-bacteriophage expression in Escherichia coli assessed as induction of plaques at 0.8 ug/ml relative to control; type: functional, Enterobacteria phage lambda
Enterococcus faecalis = assay: Antibacterial activity against Streptococcus faecalis P1377 assessed as zone of inhibition by disk-plate assay; type: functional
P388 [11] = assay: Antitumor activity against mouse P388 cells allografted CDF mouse assessed as increase in maximum survival time at 6.4 mg/kg treated on days 1 and 5 following tumor implantation relative to saline treated control; type: functional
Summary of the method: (§3)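 Male CDF mice implanted intraperitoneally with 10⁶ P388 ascites leukemia cells; compound given on days 1 and 5 after tumor inoculum. Increase in maximum survival time calculated against saline-treated controls. Six mice per treated group, ten mice in the control group.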

[12] = Induction of lambda-bacteriophage expression in Escherichia coli assessed as induction of plaques at 0.003 ug/ml relative to control; type: functional, Enterobacteria phage lambda
[13] = (§4) Induction of lambda-bacteriophage expression in Escherichia coli assessed as induction of plaques at 0.05 ug/ml relative to control; type: functional, Enterobacteria phage lambda
P388 [14] = assay: Antitumor activity against mouse P388 cells allografted CDF mouse assessed as increase in maximum survival time at 12.8 mg/kg treated on days 1 and 5 following tumor implantation relative to saline treated control; type: functional, organism-based; parameters: dose 12.8 mg/kg
Summary of the method: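 CDF male mice inoculated intraperitoneally with 10⁶ P388 ascites leukemia cells. Compound given at 12.8 mg/kg on days 1 and 5 after tumor inoculum. Six mice per compound group and ten mice in the saline control group. Read-out is percent increase in maximum survival time over the saline controls.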

[15] = Induction of lambda-bacteriophage expression in Escherichia coli assessed as induction of plaques at 0.0125 ug/ml relative to control; type: functional, Enterobacteria phage lambda
P388 [16] = assay: Antitumor activity against mouse P388 cells allografted CDF mouse assessed as increase in maximum survival time at 3.2 mg/kg treated on days 1 and 5 following tumor implantation relative to saline treated control; type: functional; summary of the method: as §3
[17] = test system: Enterobacteria phage lambda; assay: as §4; type: functional
[18] = test system: Enterobacteria phage lambda; assay: as §1; type: functional
Escherichia coli [19] = assay: Toxicity in lambda-bacteriophage infected Escherichia coli at 0.2 ug/ml; type: organism-based; details: in vivo
Escherichia coli [20] = assay: Toxicity in lambda-bacteriophage infected Escherichia coli at 0.05 ug/ml; type: organism-based; details: in vivo
[21] = test system: Enterobacteria phage lambda; assay: as §2; type: functional
Escherichia coli [22] = assay: Toxicity in lambda-bacteriophage infected Escherichia coli at 0.0125 ug/ml; type: organism-based; details: in vivo

**Q.** What does the source list for COC1=C(C)C(=O)c2c(c(COC(N)=O)c3n2C[C@@H](N)[C@H]3O)C1=O?
**A.** diameter of the inhibition zone (DIZ) (Staphylococcus aureus [1]): 9 mm; Activity (Escherichia coli [2]): Toxic; diameter of the inhibition zone (DIZ) (Micrococcus luteus): 9 mm; Ratio [3]: 1.4; Activity (Escherichia coli [4]): Toxic; diameter of the inhibition zone (DIZ) [5]: 4 mm; diameter of the inhibition zone (DIZ) (Escherichia coli [6]): 0 mm; diameter of the inhibition zone (DIZ) (Escherichia coli [7]): 2 mm; diameter of the inhibition zone (DIZ) (Klebsiella pneumoniae): 0 mm; Ratio [8]: 16.7; diameter of the inhibition zone (DIZ) (Staphylococcus aureus [9]): 11 mm; diameter of the inhibition zone (DIZ) (Bacillus subtilis): 8 mm; Ratio [10]: 4.1; diameter of the inhibition zone (DIZ) (Enterococcus faecalis): 6 mm

**Q.** Which “diameter of the inhibition zone (DIZ)” value (Staphylococcus aureus [1]) does the source give for COC1=C(C)C(=O)c2c(c(COC(N)=O)c3n2C[C@@H](NC(C)=O)[C@H]3OC(C)=O)C1=O here?
**A.** 5 mm

**Q.** What about the “diameter of the inhibition zone (DIZ)” value (Micrococcus luteus) of the same compound?
**A.** 9 mm

**Q.** What about the Ratio [3] of the same compound?
**A.** 0.8

**Q.** And the “diameter of the inhibition zone (DIZ)” value [5]?
**A.** 0 mm

**Q.** What about the “diameter of the inhibition zone (DIZ)” value (Escherichia coli [6]) of the same compound?
**A.** 0 mm

**Q.** What about the “diameter of the inhibition zone (DIZ)” value (Escherichia coli [7]) of the same compound?
**A.** 0 mm

**Q.** What about the “diameter of the inhibition zone (DIZ)” value (Klebsiella pneumoniae) of the same compound?
**A.** 0 mm

**Q.** What about the Ratio [8] of the same compound?
**A.** 1.6

**Q.** And the “diameter of the inhibition zone (DIZ)” value (Staphylococcus aureus [9])?
**A.** 5 mm

**Q.** And the “diameter of the inhibition zone (DIZ)” value (Bacillus subtilis)?
**A.** 0 mm

**Q.** And the Ratio [10]?
**A.** 1.1

**Q.** And the “diameter of the inhibition zone (DIZ)” value (Enterococcus faecalis)?
**A.** 0 mm

**Q.** For COC1=C(C)C(=O)c2c(c(COC(N)=O)c3n2CC[C@H]3OC(C)=O)C1=O, which “diameter of the inhibition zone (DIZ)” value (Staphylococcus aureus [1]) is on record?
**A.** 15 mm

**Q.** What about the “diameter of the inhibition zone (DIZ)” value (Micrococcus luteus) of the same compound?
**A.** 14 mm

**Q.** What about the Ratio [3] of the same compound?
**A.** 4.3

**Q.** And the “diameter of the inhibition zone (DIZ)” value [5]?
**A.** 7 mm

**Q.** And the “diameter of the inhibition zone (DIZ)” value (Escherichia coli [6])?
**A.** 0 mm

**Q.** What about the “diameter of the inhibition zone (DIZ)” value (Escherichia coli [7]) of the same compound?
**A.** 1 mm

**Q.** And the “diameter of the inhibition zone (DIZ)” value (Klebsiella pneumoniae)?
**A.** 0 mm

**Q.** And the Ratio [8]?
**A.** 24.5

**Q.** And the “diameter of the inhibition zone (DIZ)” value (Staphylococcus aureus [9])?
**A.** 17 mm

**Q.** What about the “diameter of the inhibition zone (DIZ)” value (Bacillus subtilis) of the same compound?
**A.** 23 mm

**Q.** And the Ratio [10]?
**A.** 13.2

**Q.** What about the survival at 6.4 mg/kg (P388 [11]) of the same compound?
**A.** 65%

**Q.** And the “diameter of the inhibition zone (DIZ)” value (Enterococcus faecalis)?
**A.** 16 mm

**Q.** With COC1=C(C)C(=O)c2c(c(COC(N)=O)c3n2CC[C@H]3O)C1=O as the compound, how does the “diameter of the inhibition zone (DIZ)” value (Staphylococcus aureus [1]) read?
**A.** 17 mm

**Q.** What about the “diameter of the inhibition zone (DIZ)” value (Micrococcus luteus) of the same compound?
**A.** 14 mm

**Q.** And the Ratio [3]?
**A.** 1.3

**Q.** What about the “diameter of the inhibition zone (DIZ)” value [5] of the same compound?
**A.** 0 mm

**Q.** And the “diameter of the inhibition zone (DIZ)” value (Escherichia coli [6])?
**A.** 0 mm

**Q.** And the “diameter of the inhibition zone (DIZ)” value (Escherichia coli [7])?
**A.** 0 mm

**Q.** What about the “diameter of the inhibition zone (DIZ)” value (Klebsiella pneumoniae) of the same compound?
**A.** 0 mm

**Q.** What about the Ratio [8] of the same compound?
**A.** 6.9

**Q.** And the “diameter of the inhibition zone (DIZ)” value (Staphylococcus aureus [9])?
**A.** 17 mm

**Q.** What about the “diameter of the inhibition zone (DIZ)” value (Bacillus subtilis) of the same compound?
**A.** 19 mm

**Q.** What about the Ratio [10] of the same compound?
**A.** 2.9

**Q.** And the “diameter of the inhibition zone (DIZ)” value (Enterococcus faecalis)?
**A.** 17 mm

**Q.** Which “diameter of the inhibition zone (DIZ)” value (Staphylococcus aureus [1]) does the source give for CNC(=O)OCc1c2c(n3c1[C@H](NC(C)=O)[C@H](OC(C)=O)C3)C(=O)C(C)=C(OC)C2=O (relative stereo) here?
**A.** 13 mm

**Q.** What about the Ratio [12] of the same compound?
**A.** 1.6

**Q.** What about the Ratio [13] of the same compound?
**A.** 1.4

**Q.** What about the “diameter of the inhibition zone (DIZ)” value (Micrococcus luteus) of the same compound?
**A.** 13 mm

**Q.** And the Ratio [3]?
**A.** 1.1

**Q.** What about the “diameter of the inhibition zone (DIZ)” value [5] of the same compound?
**A.** 0 mm

**Q.** What about the “diameter of the inhibition zone (DIZ)” value (Escherichia coli [6]) of the same compound?
**A.** 0 mm

**Q.** And the Activity (P388 [14])?
**A.** inactive

**Q.** And the “diameter of the inhibition zone (DIZ)” value (Escherichia coli [7])?
**A.** 0 mm

**Q.** And the “diameter of the inhibition zone (DIZ)” value (Klebsiella pneumoniae)?
**A.** 0 mm

**Q.** What about the Ratio [15] of the same compound?
**A.** 1.2

**Q.** And the “diameter of the inhibition zone (DIZ)” value (Staphylococcus aureus [9])?
**A.** 15 mm

**Q.** What about the “diameter of the inhibition zone (DIZ)” value (Bacillus subtilis) of the same compound?
**A.** 14 mm

**Q.** And the Ratio [10]?
**A.** 1.6

**Q.** What about the “diameter of the inhibition zone (DIZ)” value (Enterococcus faecalis) of the same compound?
**A.** 13 mm

**Q.** What does the source list for COC1=C(C)C(=O)C2=C(C1=O)[C@@H](COC(N)=O)[C@@]1(OC)[C@H]3N[C@H]3CN21 [MITOMYCIN A]?
**A.** diameter of the inhibition zone (DIZ) (Staphylococcus aureus [1]): 23 mm; survival at 3.2 mg/kg (P388 [16]): 80%; Ratio [12]: 7.4; Activity [17]: Active; diameter of the inhibition zone (DIZ) (Micrococcus luteus): >25 mm; Activity [18]: Active; Activity (Escherichia coli [4]): Toxic; Activity (Escherichia coli [19]): Toxic; diameter of the inhibition zone (DIZ) [5]: 21 mm; diameter of the inhibition zone (DIZ) (Escherichia coli [6]): 8 mm; diameter of the inhibition zone (DIZ) (Escherichia coli [7]): 13 mm; diameter of the inhibition zone (DIZ) (Klebsiella pneumoniae): 16 mm; Ratio [15]: 31.1; diameter of the inhibition zone (DIZ) (Staphylococcus aureus [9]): 24 mm; Activity (Escherichia coli [20]): Toxic; diameter of the inhibition zone (DIZ) (Bacillus subtilis): >22 mm; Activity [21]: Active; diameter of the inhibition zone (DIZ) (Enterococcus faecalis): 21 mm; Activity (Escherichia coli [22]): Toxic

Source: ChEMBL document CHEMBL3244243, “Mitomycin antibiotics. Synthesis and activity of 1,2-disubstituted mitosenes” (J Med Chem, 1977)
